Measured values pooled from the literature.
Cell line: MCF7
Effect on: cell growth or viability

| Structure (SMILES) | technique | concentration | time | quantity | result |
| --- | --- | --- | --- | --- | --- |
| O=c1[nH]cc(F)c(=O)[nH]1 | MTT | 100 µM | 48 h | cell death | 71.2% |
| CCNc1nc2ccc(-c3c/c(=N\c4ccccc4NC(=O)CCN)c4ccccc4o3)cc2o1 | CCK-8 | 1 µM | – | inhibition | 3.78% |
| COc1ccc(NC(=O)Nc2ccc(-c3cn(Cc4ccc(Br)cc4)nn3)cc2)cc1 | CCK-8 | 50 µM | 72 h | viability | 105% |
| CCS(=O)(=O)Oc1ccc(C=NNC(=O)c2nc3ccccc3s2)cc1OC | MTT | 100 µM | 48 h | cell death | 40.5% |
| COc1ccc(NC(=O)Nc2ccc(-c3cn(Cc4ccc(C)cc4)nn3)cc2)cc1 | CCK-8 | 50 µM | 72 h | viability | 87.4% |
| O=C(NCc1cn(Cc2ccc(Br)cc2)nn1)Nc1ccccc1Br | CCK-8 | 50 µM | 72 h | viability | 80.2% |
| COc1ccc(NC(=O)NCc2cn(Cc3ccc(Cl)cc3)nn2)cc1 | CCK-8 | 50 µM | 72 h | viability | 95.3% |
| Cc1n[nH]c2ccc3nc(-c4ccc(C(=O)NCCN(C)C)cc4F)c4c(c3c12)CCCC4 | – | – | 72 h | GI50 | 0.99 µM |
| COc1ccc(NC(=O)Nc2ccc(-c3cn(Cc4ccc(Cl)cc4)nn3)cc2)cc1 | CCK-8 | 50 µM | 48 h | viability | 95.1% |
| CCCS(=O)(=O)Oc1cc(C=NNC(=O)c2nc3ccccc3s2)ccc1OC | MTT | 100 µM | 48 h | cell death | 26.3% |
| Nc1nc2ccc(-c3c/c(=N\c4ccccc4NC(=O)CCN4CCOCC4)c4ccccc4o3)cc2o1 | CCK-8 | 1 µM | – | inhibition | 7.35% |
| O=C(NCc1cn(Cc2ccc(Br)cc2)nn1)Nc1ccc(Cl)cc1 | CCK-8 | 50 µM | 48 h | viability | 89.8% |
| O=C(NN=Cc1ccc(O)cc1)c1nc2ccccc2s1 | MTT | 100 µM | 48 h | cell death | 38.1% |
| CN(C)CCNC(=O)c1ccc(-c2nc3ccc4[nH]ncc4c3c3c2CCCCC3)c(F)c1 | – | – | 72 h | GI50 | 3.31 µM |
| CC(C)C[C@@H](NC(=O)[C@H](C)NC(=O)CNC(=O)[C@@H](NC=O)C(C)C)C(=O)N[C@@H](C)C(=O)N[C@@H](C(=O)N[C@H](C(=O)N[C@@H](C(=O)N[C@@H](Cc1c[nH]c2ccccc12)C(=O)N[C@H](CC(C)C)C(=O)N[C@@H](Cc1c[nH]c2ccccc12)C(=O)N[C@H](CC(C)C)C(=O)N[C@@H](Cc1c[nH]c2ccccc12)C(=O)N[C@@H](C(=O)N[C@@H](Cc1c[nH]c2ccccc12)C(=O)NCCO)C(C)C)[C@H](C)O)C(C)C)C(C)C | SRB | – | 48 h | GI50 | 0.397 µM |
| O=C(Nc1cccc(-c2cn(Cc3ccc(Br)cc3)nn2)c1)Nc1ccccc1Br | CCK-8 | 50 µM | 72 h | viability | 76.8% |
| Cc1nc(NC(=O)N2CCC[C@H]2C(N)=O)sc1-c1ccnc(C(C)(C)C(F)(F)F)c1 | ATP luminescence | – | 5 days | EC50 | 0.917 µM |
| CC(C)(C)[C@H](N)C(=O)Nc1ccccc1/N=c1\cc(-c2ccc3c(c2)OCCO3)oc2cc(F)ccc12 | CCK-8 | 1 µM | – | inhibition | 9.85% |

| Structure (SMILES) | technique | concentration | time | quantity | result |
| --- | --- | --- | --- | --- | --- |
| CCOc1ccc(-c2cc(C(=O)O)c(-c3ccc(Cl)cc3)o2)cc1 | MTT | – | 48 h | EC50 | 170 µM |
| COCCC(=O)Nc1ccccc1/N=c1\cc(-c2ccc3nc(N)oc3c2)oc2ccccc12 | CCK-8 | 1 µM | – | inhibition | 7.99% |
| COc1ccc(NC(=O)NCc2cn(Cc3ccc(Br)cc3)nn2)cc1 | CCK-8 | 50 µM | 48 h | viability | 87.8% |
| NCCC(=O)Nc1cccc(/N=c2\cc(-c3ccc4c(c3)OCO4)oc3ccccc23)c1 | CCK-8 | 1 µM | – | inhibition | 15.7% |
| COc1ccc(NC(=O)Nc2ccc(-c3cn(Cc4cccc(Cl)c4)nn3)cc2)cc1 | CCK-8 | 50 µM | 48 h | viability | 95.4% |
| O=C(Nc1ccc(-c2cn(Cc3ccc(Br)cc3)nn2)cc1)Nc1ccccc1Br | CCK-8 | 50 µM | 48 h | viability | 92.9% |
| COc1ccc(NC(=O)Nc2cccc(-c3cn(Cc4cccc(Cl)c4)nn3)c2)cc1 | CCK-8 | 50 µM | 48 h | viability | 103% |
| CN(C)CCNC(=O)c1ccc(-c2nc3ccc4[nH]ncc4c3c3c2CCCC3)cc1 | – | – | 72 h | GI50 | 3.34 µM |
| O=C(NCc1cn(Cc2ccc(Cl)cc2)nn1)Nc1ccc(Cl)cc1 | CCK-8 | 50 µM | 72 h | viability | 83.3% |
| NCCC(=O)Nc1ccccc1/N=c1\cc(-c2ccc3oc(N)nc3c2)oc2ccccc12 | CCK-8 | 1 µM | – | inhibition | 6% |
| Cc1n[nH]c2ccc3nc(-c4ccc(C(=O)NCCN(C)C)cc4F)c4c(c3c12)CCCCC4 | – | – | 72 h | GI50 | 5.72 µM |
| C[C@H](N)C(=O)Nc1ccccc1/N=c1\cc(-c2ccc3c(c2)OCO3)oc2ccccc12 | CCK-8 | 1 µM | – | inhibition | 8.48% |
| O=C(NCc1cn(Cc2ccc(Cl)cc2)nn1)Nc1ccccc1Br | CCK-8 | 50 µM | 48 h | viability | 84.4% |
| CC(C)(C)c1cc(NC(=O)Nc2ccc(-c3cn4c(n3)sc3cc(OCCN5CCOCC5)ccc34)cc2)no1 | – | – | 72 h | GI50 | > 10 µM |
| O=C(NCc1cn(Cc2cccc(Cl)c2)nn1)Nc1ccc(Cl)cc1 | CCK-8 | 50 µM | 72 h | viability | 87.2% |
| COc1ccc(NC(=O)NCc2cn(Cc3ccccc3C)nn2)cc1 | CCK-8 | 50 µM | 72 h | viability | 98.7% |
| O=C(Nc1cccc(-c2cn(Cc3ccc(Cl)cc3)nn2)c1)Nc1ccccc1Br | CCK-8 | 50 µM | 48 h | viability | 89.5% |
| NCCC(=O)Nc1ccccc1/N=c1\cc(-c2ccc3nc(N)oc3c2)oc2ccc(O)cc12 | CCK-8 | 1 µM | – | inhibition | 12.1% |
